Active and inactive are the calls of the source. The calls are words filed in the database; no cut-off is given here.
Tests used:
[1] = target: Insulin-like growth factor 1 receptor (Homo sapiens) (UniProt P08069); assay: Percentage activity of human IGF-1R in the presence of 10 uM of compound and 10 uM of ATP in comparison with control
[2] = species: Homo sapiens; assay: Percentage activity of human Rsk2 in the presence of 10 uM of compound and 10 uM of ATP in comparison with control
[3] = target: Mitogen-activated protein kinase 9, JNK2 (Homo sapiens) (UniProt P45984); assay: Percentage activity of human JNK2a2 in the presence of 10 uM of compound and 10 uM of ATP in comparison with control
[4] = target: Protein kinase C delta type (Homo sapiens) (UniProt Q05655); assay: Percentage activity of human PKC delta in the presence of 10 uM of compound and 10 uM of ATP in comparison with control
[5] = target: Proto-oncogene tyrosine-protein kinase Src (Homo sapiens) (UniProt P12931); assay: Percentage activity of human cSRC in the presence of 10 uM of compound and 10 uM of ATP in comparison with control
[6] = species: Rattus norvegicus; assay: Percentage activity of rat AMPK in the presence of 10 uM of compound and 10 uM of ATP in comparison with control
[7] = test system: Saccharomyces cerevisiae; assay: Percentage activity of yeast CK1 in the presence of 10 uM of compound and 10 uM of ATP in comparison with control
[8] = target: Aurora kinase A (Homo sapiens) (UniProt O14965); assay: Percentage activity of human Aurora-A in the presence of 10 uM of compound and 10 uM of ATP in comparison with control
[9] = target: Serine/threonine-protein kinase D1 (Homo sapiens) (UniProt Q15139); assay: Percentage activity of human PKC mu in the presence of 10 uM of compound and 10 uM of ATP in comparison with control
[10] = target: Tyrosine-protein kinase ABL1 (Mus musculus) (UniProt P00520); assay: Percentage activity of mouse Abl in the presence of 10 uM of compound and 10 uM of ATP in comparison with control
[11] = target: Ca2+/calmodulin-dependent protein kinase II (CaM kinase II) (Rattus norvegicus) (UniProt P11275+P08413+P15791+P11730); assay: Percentage activity of rat CaMKII in the presence of 10uM of compound and 10uM of ATP in comparison with control; assay type: protein assay
[12] = target: Mitogen-activated protein kinase 13 (Homo sapiens) (UniProt O15264); assay: Percentage activity of human SAPK4 in the presence of 10 uM of compound and 10 uM of ATP in comparison with control
[13] = target: Serine/threonine-protein kinase Sgk1 (Homo sapiens) (UniProt O00141); assay: Percentage activity of human SGK in the presence of 10 uM of compound and 10 uM of ATP in comparison with control
[14] = target: Mitogen-activated protein kinase 10 (Homo sapiens) (UniProt P53779); assay: Percentage activity of human JNK3 in the presence of 10 uM of compound and 10 uM of ATP in comparison with control
[15] = target: Dual specificity mitogen-activated protein kinase kinase 4 (Mus musculus) (UniProt P47809); assay: Percentage activity of mouse MKK4 in the presence of 10 uM of compound and 10 uM of ATP in comparison with control
[16] = test system: SCG; assay: Cell activity of JNK inhibitors in neuronal apoptosis assay in SCG cells, percentage rescued neurons at 1uM compound concentration after 48 hours; assay type: functional, Rattus norvegicus
In short: (§1)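 They were cultured in Leibowitz medium with 5% rat serum, 0.75 µg/mL NGF 7S and arabinosine C 10^-5 M. On day 4, medium was switched to 10 µg/mL anti-NGF antibody without NGF or AraC, with inhibitor in 1% DMSO. After 24 h, cells were refed initial medium minus AraC. After another 24 h, viability was read by MTT (0.5 mg/mL, 30 min, 37 °C), OD 590 nm.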

[17] = test system: SCG; assay: Cell activity of JNK inhibitors in neuronal apoptosis assay in SCG cells, percentage rescued neurons at 3 uM compound concentration after 48 hours; assay type: functional, Rattus norvegicus; in short: as §1
[18] = target: 3-phosphoinositide-dependent protein kinase 1 (Homo sapiens) (UniProt O15530); assay: Percentage activity of human PDK1 in the presence of 10 uM of compound and 10 uM of ATP in comparison with control
[19] = test system: SCG; assay: Cell activity of JNK inhibitors in neuronal apoptosis assay in SCG cells, percentage rescued neurons at 1 uM compound concentration after 24 hours; assay type: functional, cell-based; conditions: Rattus norvegicus
[20] = target: Protein kinase C gamma type (Homo sapiens) (UniProt P05129); assay: Percentage activity of human PKC gamma in the presence of 10 uM of compound and 10 uM of ATP in comparison with control
[21] = target: Mitogen-activated protein kinase 1 (Homo sapiens) (UniProt P28482); assay: Percentage activity of human MAPK2 in the presence of 10 uM of compound and 10 uM of ATP in comparison with control
[22] = target: Mitogen-activated protein kinase 11 (Homo sapiens) (UniProt Q15759); assay: Percentage activity of human SAPK2b in the presence of 10 uM of compound and 10 uM of ATP in comparison with control
[23] = target: Tyrosine-protein kinase Lyn (Homo sapiens) (UniProt P07948); assay: Percentage activity of human Lyn in the presence of 10 uM of compound and 10 uM of ATP in comparison with control
[24] = target: Fibroblast growth factor receptor 3 (Homo sapiens) (UniProt P22607); assay: Percentage activity of human FGFR3 in the presence of 10 uM of compound and 10 uM of ATP in comparison with control
[25] = target: Mitogen-activated protein kinase 8 (Homo sapiens) (UniProt P45983); assay: Percentage activity of human JNK1a1 in the presence of 10 uM of compound and 10 uM of ATP in comparison with control
[26] = target: Cyclin-dependent kinase 2/cyclin A (Homo sapiens) (UniProt P24941+P20248+P78396); assay: Percentage activity of human CDK2 (with cyclin A) in the presence of 10 uM of compound and 10 uM of ATP in comparison with control; assay type: protein-complex assay
[27] = target: Protein kinase C iota type (Homo sapiens) (UniProt P41743); assay: Percentage activity of human PKC iota in the presence of 10 uM of compound and 10 uM of ATP in comparison with control
[28] = target: Tyrosine-protein kinase CSK (Homo sapiens) (UniProt P41240); assay: Percentage activity of human CSK in the presence of 10uM of compound and 10uM of ATP in comparison with control
[29] = test system: SCG; assay: Cell activity of JNK inhibitors in neuronal apoptosis assay in SCG cells, percentage rescued neurons at 10 uM compound concentration after 24 hours; assay type: functional, Rattus norvegicus
[30] = target: Tyrosine-protein kinase Yes (Homo sapiens) (UniProt P07947); assay: Percentage activity of human Yes in the presence of 10 uM of compound and 10 uM of ATP in comparison with control
Sequence of Tyrosine-protein kinase Yes (Homo sapiens) (P07947 2-543 limits assumed): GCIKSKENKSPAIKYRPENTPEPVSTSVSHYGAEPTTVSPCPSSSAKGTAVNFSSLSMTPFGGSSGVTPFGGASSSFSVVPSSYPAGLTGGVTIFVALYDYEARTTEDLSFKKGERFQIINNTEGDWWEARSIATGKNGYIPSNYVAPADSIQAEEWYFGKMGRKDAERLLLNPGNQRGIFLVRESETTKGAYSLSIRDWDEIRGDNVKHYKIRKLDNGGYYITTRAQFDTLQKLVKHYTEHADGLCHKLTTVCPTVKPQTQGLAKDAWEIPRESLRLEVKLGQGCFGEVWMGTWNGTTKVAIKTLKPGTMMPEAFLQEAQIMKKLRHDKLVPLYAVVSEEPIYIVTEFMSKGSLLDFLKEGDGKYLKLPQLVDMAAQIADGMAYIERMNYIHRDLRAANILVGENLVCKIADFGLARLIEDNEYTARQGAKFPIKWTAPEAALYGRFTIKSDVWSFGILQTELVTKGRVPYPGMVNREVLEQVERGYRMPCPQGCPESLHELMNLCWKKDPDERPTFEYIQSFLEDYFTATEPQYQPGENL

Sequence of Protein kinase C delta type (Homo sapiens) (Q05655 whole entry, looked up): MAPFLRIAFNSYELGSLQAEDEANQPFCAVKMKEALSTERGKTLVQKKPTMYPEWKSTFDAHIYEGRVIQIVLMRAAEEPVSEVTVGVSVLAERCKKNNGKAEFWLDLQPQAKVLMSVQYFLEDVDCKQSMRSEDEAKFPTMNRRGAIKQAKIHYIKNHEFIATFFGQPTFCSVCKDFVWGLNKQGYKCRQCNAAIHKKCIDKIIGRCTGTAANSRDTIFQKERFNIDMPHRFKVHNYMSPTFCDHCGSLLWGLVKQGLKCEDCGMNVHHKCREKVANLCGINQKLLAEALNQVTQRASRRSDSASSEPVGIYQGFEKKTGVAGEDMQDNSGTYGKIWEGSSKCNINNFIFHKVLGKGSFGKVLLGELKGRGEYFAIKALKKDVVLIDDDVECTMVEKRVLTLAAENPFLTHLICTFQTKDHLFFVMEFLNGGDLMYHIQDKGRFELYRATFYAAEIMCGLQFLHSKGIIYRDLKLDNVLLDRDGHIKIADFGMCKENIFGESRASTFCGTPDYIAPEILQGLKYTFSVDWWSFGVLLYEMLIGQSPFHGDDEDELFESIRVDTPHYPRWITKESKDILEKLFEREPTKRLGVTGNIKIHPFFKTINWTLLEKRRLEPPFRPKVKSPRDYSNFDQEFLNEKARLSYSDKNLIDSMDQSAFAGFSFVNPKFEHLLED
Sequence of Mitogen-activated protein kinase 1 (Homo sapiens) (P28482 whole entry): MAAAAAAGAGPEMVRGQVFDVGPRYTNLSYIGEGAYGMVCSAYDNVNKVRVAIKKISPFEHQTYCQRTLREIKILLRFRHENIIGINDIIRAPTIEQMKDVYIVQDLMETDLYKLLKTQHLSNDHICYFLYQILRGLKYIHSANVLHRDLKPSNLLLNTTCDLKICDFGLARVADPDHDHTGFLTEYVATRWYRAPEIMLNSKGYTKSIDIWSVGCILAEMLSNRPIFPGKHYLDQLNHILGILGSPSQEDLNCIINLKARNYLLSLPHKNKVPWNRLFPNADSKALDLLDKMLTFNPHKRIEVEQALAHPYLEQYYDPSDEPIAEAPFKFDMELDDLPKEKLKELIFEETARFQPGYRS
Sequence of Mitogen-activated protein kinase 13 (Homo sapiens) (O15264 whole entry): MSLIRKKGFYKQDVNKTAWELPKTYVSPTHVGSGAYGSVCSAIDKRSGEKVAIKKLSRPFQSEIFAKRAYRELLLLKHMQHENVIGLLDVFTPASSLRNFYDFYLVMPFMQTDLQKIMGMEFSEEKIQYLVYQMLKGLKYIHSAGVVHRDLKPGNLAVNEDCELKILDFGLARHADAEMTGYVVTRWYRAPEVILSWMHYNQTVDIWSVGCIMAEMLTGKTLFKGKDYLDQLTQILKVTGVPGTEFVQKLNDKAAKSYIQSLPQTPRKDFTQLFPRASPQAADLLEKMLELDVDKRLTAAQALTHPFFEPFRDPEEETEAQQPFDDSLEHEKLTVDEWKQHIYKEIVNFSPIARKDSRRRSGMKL
Sequence of Mitogen-activated protein kinase 8 (Homo sapiens) (P45983 whole entry): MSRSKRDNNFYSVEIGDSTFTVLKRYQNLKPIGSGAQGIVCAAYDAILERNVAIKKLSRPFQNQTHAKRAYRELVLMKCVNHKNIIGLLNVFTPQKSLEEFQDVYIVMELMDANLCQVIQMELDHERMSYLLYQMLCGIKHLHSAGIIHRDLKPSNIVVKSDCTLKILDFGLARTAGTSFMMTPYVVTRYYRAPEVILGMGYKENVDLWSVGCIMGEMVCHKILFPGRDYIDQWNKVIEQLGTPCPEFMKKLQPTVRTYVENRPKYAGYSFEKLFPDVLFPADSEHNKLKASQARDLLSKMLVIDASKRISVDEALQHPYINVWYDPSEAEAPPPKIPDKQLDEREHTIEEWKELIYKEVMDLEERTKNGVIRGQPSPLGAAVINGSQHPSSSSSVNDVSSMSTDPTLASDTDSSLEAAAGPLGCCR
Sequence of Serine/threonine-protein kinase D1 (Homo sapiens) (Q15139 whole entry): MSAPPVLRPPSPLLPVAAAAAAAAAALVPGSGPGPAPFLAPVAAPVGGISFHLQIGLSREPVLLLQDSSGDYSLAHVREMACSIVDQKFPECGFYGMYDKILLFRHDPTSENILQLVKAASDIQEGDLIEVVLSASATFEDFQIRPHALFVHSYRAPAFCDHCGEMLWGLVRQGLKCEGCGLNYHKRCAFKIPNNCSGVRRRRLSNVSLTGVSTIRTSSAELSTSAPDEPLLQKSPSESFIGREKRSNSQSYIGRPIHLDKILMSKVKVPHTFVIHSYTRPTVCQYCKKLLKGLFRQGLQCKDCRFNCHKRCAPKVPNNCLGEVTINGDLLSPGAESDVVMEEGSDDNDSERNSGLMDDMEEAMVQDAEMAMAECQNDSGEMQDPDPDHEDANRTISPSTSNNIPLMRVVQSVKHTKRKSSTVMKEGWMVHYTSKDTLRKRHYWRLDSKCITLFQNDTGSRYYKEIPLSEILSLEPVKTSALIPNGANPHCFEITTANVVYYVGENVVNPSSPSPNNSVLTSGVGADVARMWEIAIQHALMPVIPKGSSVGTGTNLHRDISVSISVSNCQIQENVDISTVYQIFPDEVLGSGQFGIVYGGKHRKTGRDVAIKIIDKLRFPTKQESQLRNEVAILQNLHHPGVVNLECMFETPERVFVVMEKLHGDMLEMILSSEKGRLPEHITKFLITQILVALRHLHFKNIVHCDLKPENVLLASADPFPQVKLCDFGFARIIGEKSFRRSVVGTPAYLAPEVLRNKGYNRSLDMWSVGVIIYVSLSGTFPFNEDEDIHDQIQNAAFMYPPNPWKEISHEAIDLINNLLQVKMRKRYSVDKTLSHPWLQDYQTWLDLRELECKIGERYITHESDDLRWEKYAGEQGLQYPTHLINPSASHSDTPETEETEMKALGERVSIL
Sequence of Aurora kinase A (Homo sapiens) (O14965 whole entry): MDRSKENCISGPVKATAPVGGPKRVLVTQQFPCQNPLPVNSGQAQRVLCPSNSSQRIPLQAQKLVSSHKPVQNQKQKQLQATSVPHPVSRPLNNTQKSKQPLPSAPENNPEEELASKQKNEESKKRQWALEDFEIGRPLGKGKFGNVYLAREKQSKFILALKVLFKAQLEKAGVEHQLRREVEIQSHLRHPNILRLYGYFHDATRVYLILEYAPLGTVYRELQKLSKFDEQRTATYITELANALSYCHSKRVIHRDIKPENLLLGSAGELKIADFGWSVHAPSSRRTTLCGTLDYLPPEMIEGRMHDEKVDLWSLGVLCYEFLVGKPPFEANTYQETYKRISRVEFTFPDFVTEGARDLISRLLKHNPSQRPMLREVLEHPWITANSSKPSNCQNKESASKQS
Sequence of Mitogen-activated protein kinase 9, JNK2 (Homo sapiens) (P45984 whole entry, looked up): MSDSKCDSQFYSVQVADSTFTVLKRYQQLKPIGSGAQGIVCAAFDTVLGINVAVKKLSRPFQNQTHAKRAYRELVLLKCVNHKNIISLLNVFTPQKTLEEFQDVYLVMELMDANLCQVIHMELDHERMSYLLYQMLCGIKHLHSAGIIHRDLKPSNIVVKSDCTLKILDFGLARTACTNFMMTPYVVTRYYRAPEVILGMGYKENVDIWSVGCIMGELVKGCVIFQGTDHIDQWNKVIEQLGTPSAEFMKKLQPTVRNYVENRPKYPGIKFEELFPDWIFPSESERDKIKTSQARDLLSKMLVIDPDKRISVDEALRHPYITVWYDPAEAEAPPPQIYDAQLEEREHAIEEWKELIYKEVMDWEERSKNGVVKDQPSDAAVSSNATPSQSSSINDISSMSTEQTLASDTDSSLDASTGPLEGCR
Sequence of Fibroblast growth factor receptor 3 (Homo sapiens) (P22607 23-806 limits assumed): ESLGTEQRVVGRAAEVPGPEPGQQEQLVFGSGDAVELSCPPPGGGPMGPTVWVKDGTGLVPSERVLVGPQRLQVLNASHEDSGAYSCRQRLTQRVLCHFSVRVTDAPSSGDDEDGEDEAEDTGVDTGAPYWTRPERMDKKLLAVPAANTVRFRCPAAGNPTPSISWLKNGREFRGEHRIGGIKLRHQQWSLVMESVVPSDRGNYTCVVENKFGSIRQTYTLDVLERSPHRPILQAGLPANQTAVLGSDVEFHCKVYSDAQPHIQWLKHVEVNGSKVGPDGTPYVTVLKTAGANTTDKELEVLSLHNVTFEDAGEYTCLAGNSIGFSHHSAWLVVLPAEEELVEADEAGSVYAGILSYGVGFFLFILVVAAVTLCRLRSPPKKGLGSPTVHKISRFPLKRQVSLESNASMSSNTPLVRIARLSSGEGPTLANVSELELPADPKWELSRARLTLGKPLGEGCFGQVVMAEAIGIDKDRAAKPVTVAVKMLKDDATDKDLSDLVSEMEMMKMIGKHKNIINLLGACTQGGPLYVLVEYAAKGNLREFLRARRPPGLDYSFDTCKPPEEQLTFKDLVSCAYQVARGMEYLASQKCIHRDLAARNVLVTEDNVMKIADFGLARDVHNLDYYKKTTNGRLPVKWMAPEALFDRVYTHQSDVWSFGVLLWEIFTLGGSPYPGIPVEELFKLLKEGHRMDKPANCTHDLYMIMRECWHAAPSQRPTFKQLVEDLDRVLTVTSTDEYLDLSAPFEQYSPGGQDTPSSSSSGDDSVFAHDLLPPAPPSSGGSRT

Work on O=C(NCc1ccc(S(=O)(=O)N2CCC(n3nnc4ccccc43)CC2)s1)c1ccc(Cl)cc1 yielded an Activity [1] of 108%, an Activity [2] of 77% and an Activity [3] of 16%. For the same molecule, the Activity [4] was 95%, the Activity [5] was 67% and the Activity [6] was 90%. It also gave an Activity [7] of 85%, an Activity [8] of 79% and an Activity [9] of 93%. For the same molecule, the Activity [10] was 80%, the Activity [11] was 93% and the Activity [12] was 101%. For the same molecule, the Activity [13] was 67%, the Activity [14] was 6% and the Activity [15] was 112%. The Rescued neurons [16] was 2.2%, the Rescued neurons [17] was 25.2% and the Activity [18] was 98%. For the same molecule, the Rescued neurons [19] was “inactive”, the Activity [20] was 79% and the Activity [21] was 106%. The Activity [22] was 100%, the Activity [23] was 89% and the Activity [24] was 76%. For the same molecule, the Activity [25] was 20%, the Activity [26] was 99% and the Activity [27] was 99%. For the same molecule, the Activity [28] was 130%, the Rescued neurons [29] was 27.3% and the Activity [30] was 61%.
